We go through 17 compounds from ChEMBL document CHEMBL4602607, “Hit-to-Lead Optimization of Benzoxazepinoindazoles As Human African Trypanosomiasis Therapeutics” (J Med Chem, 2020).

The nature of series [1]: Distribution coefficient, logD of compound. Format: physicochemical. The following applies: octanol/water.
A short description of series [2]: Intrinsic clearance in rat hepatocytes assessed per 10^6 cells by LC-MS/MS analysis. It counts as ADME, cell-based, Hepatocyte. The gist of the method:
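Rat hepatocyte incubation, samples analysed by LC/MS/MS; intrinsic clearance reported in µL/min/1 million cells.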

A short description of series [3]: Cmax in NMRI mouse at 10 mg/kg, ip measured up to 24 hrs by LC-MS/MS analysis. It counts as ADME, organism-based. Details: dose 10 mg/kg, route intraperitoneal. The following applies: in vivo.
A short description of another series: in vivo. To be noted: NMRI, mouse, ip, 10 mg/kg.
The nature of series [4]: Intrinsic clearance in human liver microsomes assessed per mg protein by LC-MS/MS analysis. Format: ADME, Microsome.
Series [5] is described as follows: Half life in NMRI mouse at 10 mg/kg, ip measured up to 24 hrs by LC-MS/MS analysis. The following applies: in vivo. It counts as ADME, organism-based.
Series [6] in a line: Ratio of drug concentration in brain to blood in NMRI mouse at 10 mg/kg, ip measured at 0.5 hrs by LC-MS/MS analysis. Format: ADME, organism-based. The following applies: brain and blood, read-out: BBR.
Series [7] can be described thus: Ratio of drug concentration in brain to blood in NMRI mouse at 10 mg/kg, ip measured at 4 hrs by LC-MS/MS analysis. It counts as ADME, organism-based. The following applies: brain and blood, read-out: BBR.

One may read the logD as lipophilicity at a set pH, counting ionised and neutral species. A word on the Cmax: it is the highest concentration seen after dosing. In general, Tmax refers to the time at which the peak concentration occurs.

As for `Nc1cccc(-c2cc3c4c(n[nH]c4c2)Nc2ccccc2O3)n1`, the log distribution coefficient (logD) in series [1] is 3.7. Moreover, the hepatocyte CLint in series [2] amounted to 220 µL/min/10^6 cells.
Compound `CCOc1cc(-c2ccnc(N)n2)cc2[nH]nc(N)c12` yielded a logD in series [1] of 1.7. The compound further came in with a Cmax in series [3] of 3603 ng/mL. For the same compound, the time of peak concentration (Tmax) at 24 h in “in vivo” was 15 to 300 min. The CLH in series [4] came to 25 µL/min. The compound further returned a t1/2 in series [5] of 53.6 min. Moreover, the Kp at 0.5 h in series [6] stood at 0.155. The Kp at 4 h in series [7] came out at 0.214.
In the case of `CCNc1cc(-c2cc3c4c(n[nH]c4c2)Nc2ccccc2O3)nc(N)n1`, the hepatocyte CLint in series [2] came to 26 µL/min/10^6 cells.
In series [1], `CN1CCN(c2cc(-c3cc4c5c(n[nH]c5c3)Nc3ccccc3O4)nc(N)n2)CC1` returned a log distribution coefficient (logD) of 3.4. Moreover, in series [2], the hepatocyte CLint turned out to be 16 µL/min/10^6 cells.
Compound `CN(C)c1cc(-c2cc3c4c(n[nH]c4c2)Nc2ccccc2O3)nc(N)n1` had a pH-dependent lipophilicity (logD) in series [1] of over 4.4. In series [2], the hepatocyte CLint was found to be 44 µL/min/10^6 cells.
Take `Cn1nc2c3c(cc(-c4ccnc(N)n4)cc31)Oc1ccccc1N2`: the logD in series [1] was over 4.3. The compound also returned a Cmax in series [3] of 615 ng/mL. In addition, the time to peak (Tmax) at 24 h in the series “in vivo” is 15 to 300 min. Also, in series [2], the hepatocyte CLint turned out to be 12 µL/min/10^6 cells. Moreover, in series [5], the t1/2 came out at 63.6 min. Besides, the Kp at 0.5 h in series [6] is 2.39. In addition, the Kp at 4 h in series [7] is 2.12.
For the compound `CN(C)c1nccc(-c2cc3c4c(n[nH]c4c2)Nc2ccccc2O3)n1`, the logD in series [1] is on record as over 3.9. This compound also came in with a hepatocyte CLint in series [2] of 29 µL/min/10^6 cells.
Take `Nc1nccc(-c2cc3c4c(n[nH]c4c2)N[C@@H]2CCC[C@H]2O3)n1`: the log distribution coefficient (logD) in series [1] (read-out: logD) was found to be 2.8. In addition, in series [2] (read-out: CLH), the hepatocyte CLint amounted to 52 µL/min/1e6 cells.
Take `c1ccc2c(c1)Nc1n[nH]c3cccc(c13)O2`: the logD in series [1] (read-out: logD) is over 4. The compound also yielded a hepatocyte CLint in series [2] of 47 µL/min/10^6 cells.
Turning to `Nc1ccnc(-c2cc3c4c(n[nH]c4c2)Nc2ccccc2O3)n1`, the logD in series [1] is given as 4.1. Moreover, in series [2], the hepatocyte CLint turned out to be 56 µL/min/10^6 cells.
For `Nc1nc(-c2cc3c4c(n[nH]c4c2)Nc2ccccc2O3)cc(N2CCCCC2)n1`, in that order: 4.6 and 25 µL/min/10^6 cells.
As to `CNc1cc(-c2cc3c4c(n[nH]c4c2)Nc2ccccc2O3)nc(N)n1`, in series [1], the pH-dependent lipophilicity (logD) is listed as over 4.2. Besides, the hepatocyte CLint in series [2] stood at 45 µL/min/10^6 cells.
Take `Nc1cc(-c2cc3c4c(n[nH]c4c2)Nc2ccccc2O3)ncn1`: in series [1], the logD amounted to 3.8. For the same compound, the hepatocyte CLint in series [2] amounted to 73 µL/min/10^6 cells.
Compound `CNc1nccc(-c2cc3c4c(n[nH]c4c2)Nc2ccccc2O3)n1` registered a logD in series [1] of 3.8. Further, in series [2], the hepatocyte CLint stood at 45 µL/min/10^6 cells.
In turn, `COCc1cc(-c2cc3c4c(n[nH]c4c2)Nc2ccccc2O3)nc(N)n1` showed a hepatocyte CLint in series [2] of 41.4 µL/min/10^6 cells.
In series [1], `c1ccc2c(c1)Nc1n[nH]c3cc(-c4ccncn4)cc(c13)O2` gave a pH-dependent lipophilicity (logD) of 3.5. Besides, the hepatocyte CLint in series [2] amounted to 68 µL/min/10^6 cells.
For the compound `CC(C)Nc1cc(-c2cc3c4c(n[nH]c4c2)Nc2ccccc2O3)nc(N)n1`, the logD in series [1] worked out at 4.9. The hepatocyte CLint in series [2] stood at 32 µL/min/10^6 cells.
